# From ChEMBL document CHEMBL3797186, “Single Residue Substitutions That Confer Voltage-Gated Sodium Ion Channel Subtype Selectivity in the NaV1.7 Inhibitory Peptide GpTx-1” (J Med Chem, 2016)
# Positions of bridges follow the written chain, without caps; N, C: chain ends. Non-standard residues stand in square brackets, D forms with d. Residues, ends and D or L forms follow the SMILES beside them. Ala(indol-2-yl) = N[C@@H](Cc1cc2ccccc2[nH]1)C(=O)O; 1Nal = N[C@@H](Cc1cccc2ccccc12)C(=O)O; 2Pal = N[C@@H](Cc1ccccn1)C(=O)O
# How the values were obtained:
# Type in all cases: cell-based
# [1] = biological target: T1, Sodium channel protein type 5 subunit alpha (Homo sapiens, UniProt Q14524); test: Inhibition of human Nav1.5 expressed in HEK293 cells assessed as inward peak current by ion-works quattro patch clamp electrophysiology method
# T1 sequence (Q14524 whole entry): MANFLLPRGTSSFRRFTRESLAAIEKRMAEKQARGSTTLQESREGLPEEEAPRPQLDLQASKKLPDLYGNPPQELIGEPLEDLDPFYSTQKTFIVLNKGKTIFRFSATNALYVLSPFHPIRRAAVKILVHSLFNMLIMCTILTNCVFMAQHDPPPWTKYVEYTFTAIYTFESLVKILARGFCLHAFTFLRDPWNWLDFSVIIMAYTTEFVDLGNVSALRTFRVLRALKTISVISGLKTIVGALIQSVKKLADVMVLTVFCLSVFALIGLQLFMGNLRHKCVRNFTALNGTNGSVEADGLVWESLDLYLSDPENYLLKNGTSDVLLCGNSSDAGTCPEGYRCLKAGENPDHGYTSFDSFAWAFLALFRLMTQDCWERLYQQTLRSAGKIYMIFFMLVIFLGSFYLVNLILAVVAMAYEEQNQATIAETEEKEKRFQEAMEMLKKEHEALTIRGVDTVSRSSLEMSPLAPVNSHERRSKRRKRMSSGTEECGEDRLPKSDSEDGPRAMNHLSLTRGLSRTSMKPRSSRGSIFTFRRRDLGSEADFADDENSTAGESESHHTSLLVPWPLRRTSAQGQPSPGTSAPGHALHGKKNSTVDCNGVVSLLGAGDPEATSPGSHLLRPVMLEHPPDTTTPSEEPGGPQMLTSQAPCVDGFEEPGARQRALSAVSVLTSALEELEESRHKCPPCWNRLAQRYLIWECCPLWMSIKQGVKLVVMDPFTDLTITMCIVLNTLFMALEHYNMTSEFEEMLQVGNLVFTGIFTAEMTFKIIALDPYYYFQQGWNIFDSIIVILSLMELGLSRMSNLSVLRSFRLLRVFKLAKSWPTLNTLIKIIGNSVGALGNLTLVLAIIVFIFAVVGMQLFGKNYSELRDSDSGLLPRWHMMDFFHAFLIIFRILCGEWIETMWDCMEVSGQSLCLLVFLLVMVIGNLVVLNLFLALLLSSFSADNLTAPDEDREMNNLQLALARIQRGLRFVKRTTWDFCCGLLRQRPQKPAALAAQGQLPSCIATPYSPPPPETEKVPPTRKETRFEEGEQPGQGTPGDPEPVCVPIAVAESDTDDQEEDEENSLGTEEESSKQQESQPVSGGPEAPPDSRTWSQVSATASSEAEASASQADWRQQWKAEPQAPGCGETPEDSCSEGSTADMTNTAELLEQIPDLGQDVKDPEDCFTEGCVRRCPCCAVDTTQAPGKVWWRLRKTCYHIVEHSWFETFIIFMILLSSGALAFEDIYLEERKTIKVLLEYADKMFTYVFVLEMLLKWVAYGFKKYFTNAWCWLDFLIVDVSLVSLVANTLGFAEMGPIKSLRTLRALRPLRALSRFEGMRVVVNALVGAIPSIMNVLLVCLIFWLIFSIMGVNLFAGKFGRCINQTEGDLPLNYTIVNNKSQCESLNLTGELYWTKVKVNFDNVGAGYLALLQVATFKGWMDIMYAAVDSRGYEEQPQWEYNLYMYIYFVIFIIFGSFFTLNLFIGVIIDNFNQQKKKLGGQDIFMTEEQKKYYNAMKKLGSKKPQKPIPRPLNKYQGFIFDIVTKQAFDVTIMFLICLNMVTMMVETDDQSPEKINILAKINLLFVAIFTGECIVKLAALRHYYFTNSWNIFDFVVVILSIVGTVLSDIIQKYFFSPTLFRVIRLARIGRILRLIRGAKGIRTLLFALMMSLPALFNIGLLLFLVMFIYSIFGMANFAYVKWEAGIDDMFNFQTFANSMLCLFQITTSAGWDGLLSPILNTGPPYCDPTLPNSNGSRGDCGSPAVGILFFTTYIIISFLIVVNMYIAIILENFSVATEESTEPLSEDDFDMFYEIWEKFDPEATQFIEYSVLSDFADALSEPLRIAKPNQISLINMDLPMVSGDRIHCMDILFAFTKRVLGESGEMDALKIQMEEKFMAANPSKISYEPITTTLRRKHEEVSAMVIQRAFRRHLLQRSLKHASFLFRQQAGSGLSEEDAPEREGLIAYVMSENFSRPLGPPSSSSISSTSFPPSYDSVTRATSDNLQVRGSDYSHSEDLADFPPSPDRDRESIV
# Summary of the method: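 Stable HEK293 line expressing human NaV1.5, recorded by population patch clamp on the IonWorks Quattro.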
# [2] = biological target: T2, Sodium channel protein type 9 subunit alpha (Homo sapiens, UniProt Q15858); test: Inhibition of human Nav1.7 expressed in HEK293 cells by whole cell patch clamp electrophysiology method
# T2 sequence (Q15858 whole entry): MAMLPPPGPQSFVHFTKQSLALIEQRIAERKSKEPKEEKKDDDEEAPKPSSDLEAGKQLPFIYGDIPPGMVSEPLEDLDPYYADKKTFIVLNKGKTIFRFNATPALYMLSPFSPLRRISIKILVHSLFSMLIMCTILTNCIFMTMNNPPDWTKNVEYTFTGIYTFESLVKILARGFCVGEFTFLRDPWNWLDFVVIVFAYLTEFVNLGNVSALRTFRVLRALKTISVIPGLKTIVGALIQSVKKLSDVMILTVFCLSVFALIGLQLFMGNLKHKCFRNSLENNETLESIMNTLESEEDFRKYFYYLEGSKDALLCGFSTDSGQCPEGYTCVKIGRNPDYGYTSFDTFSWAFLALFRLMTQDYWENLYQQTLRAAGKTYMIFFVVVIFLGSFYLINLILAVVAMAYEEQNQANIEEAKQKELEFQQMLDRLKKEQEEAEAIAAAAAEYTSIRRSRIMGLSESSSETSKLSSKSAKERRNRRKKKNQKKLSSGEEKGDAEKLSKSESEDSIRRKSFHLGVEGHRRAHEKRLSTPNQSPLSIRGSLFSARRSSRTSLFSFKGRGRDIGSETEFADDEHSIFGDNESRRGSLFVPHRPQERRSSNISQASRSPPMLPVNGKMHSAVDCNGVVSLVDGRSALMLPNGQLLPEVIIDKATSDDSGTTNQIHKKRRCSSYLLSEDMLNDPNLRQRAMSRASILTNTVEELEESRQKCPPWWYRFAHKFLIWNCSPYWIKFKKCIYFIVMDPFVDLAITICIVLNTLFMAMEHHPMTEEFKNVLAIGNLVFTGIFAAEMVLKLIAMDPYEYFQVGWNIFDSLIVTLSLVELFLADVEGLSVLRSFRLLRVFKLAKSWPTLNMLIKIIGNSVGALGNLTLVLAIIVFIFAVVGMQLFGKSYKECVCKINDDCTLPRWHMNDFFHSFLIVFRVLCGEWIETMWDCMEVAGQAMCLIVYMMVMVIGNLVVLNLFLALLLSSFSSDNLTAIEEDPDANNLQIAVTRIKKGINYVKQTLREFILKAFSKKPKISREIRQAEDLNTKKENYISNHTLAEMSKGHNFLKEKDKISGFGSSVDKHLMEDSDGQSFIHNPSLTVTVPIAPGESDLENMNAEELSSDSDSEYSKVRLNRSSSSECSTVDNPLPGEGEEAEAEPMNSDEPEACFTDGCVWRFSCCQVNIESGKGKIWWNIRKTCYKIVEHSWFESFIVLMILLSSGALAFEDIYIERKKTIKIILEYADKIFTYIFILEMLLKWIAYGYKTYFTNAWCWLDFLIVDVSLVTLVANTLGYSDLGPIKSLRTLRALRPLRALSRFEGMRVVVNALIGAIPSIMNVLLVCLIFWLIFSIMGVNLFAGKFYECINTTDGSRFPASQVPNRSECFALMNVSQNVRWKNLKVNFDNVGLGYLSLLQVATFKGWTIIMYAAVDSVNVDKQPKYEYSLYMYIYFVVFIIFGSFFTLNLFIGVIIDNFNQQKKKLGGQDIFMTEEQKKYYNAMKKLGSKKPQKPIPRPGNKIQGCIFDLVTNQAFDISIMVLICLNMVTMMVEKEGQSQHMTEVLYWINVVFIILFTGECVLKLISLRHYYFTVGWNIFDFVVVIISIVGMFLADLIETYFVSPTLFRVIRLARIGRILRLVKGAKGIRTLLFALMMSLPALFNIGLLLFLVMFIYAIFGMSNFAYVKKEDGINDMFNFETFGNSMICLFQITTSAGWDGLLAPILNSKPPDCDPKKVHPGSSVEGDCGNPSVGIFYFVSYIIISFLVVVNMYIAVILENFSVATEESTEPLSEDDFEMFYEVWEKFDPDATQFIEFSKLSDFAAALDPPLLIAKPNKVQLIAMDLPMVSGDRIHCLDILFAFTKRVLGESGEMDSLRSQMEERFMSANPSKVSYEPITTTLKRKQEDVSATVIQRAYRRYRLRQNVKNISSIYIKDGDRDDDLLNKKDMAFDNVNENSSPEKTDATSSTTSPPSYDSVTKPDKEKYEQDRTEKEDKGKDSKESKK
# [3] = biological target: T1, Sodium channel protein type 5 subunit alpha; test: Inhibition of human Nav1.5 expressed in HEK293 cells by whole cell patch clamp electrophysiology method
# Summary of the method: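 Stable HEK293 line expressing human NaV1.5, recorded on the PatchXpress 7000A. Percent inhibition versus concentration was pooled from at least 10 cells, with two to three points per concentration. The pooled set was fitted with a four-parameter Hill equation to give a single IC50 curve.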
# [4] = biological target: T2, Sodium channel protein type 9 subunit alpha; test: Inhibition of human Nav1.7 expressed in HEK293 cells assessed as inward peak current by ion-works quattro patch clamp electrophysiology method
structure (smiles),measurement,setting,value
"CC[C@H](C)[C@@H]1NC(=O)[C@@H]2CSSC[C@@H]3NC(=O)[C@H](C(C)C)NC(=O)[C@H](CC(C)C)NC(=O)[C@H](CC(N)=O)NC(=O)[C@@H]4CCCN4C(=O)[C@H](CCCNC(=N)N)NC(=O)[C@H](CSSC[C@H](NC(=O)[C@@H](N)CC(=O)O)C(=O)N[C@@H](CC(C)C)C(=O)NCC(=O)N[C@@H](Cc4ccccc4)C(=O)N[C@@H](CCSC)C(=O)N[C@@H](CCCNC(=N)N)C(=O)N[C@@H](CCCCN)C(=O)N2)NC(=O)[C@H](CSSC[C@@H](C(=O)N[C@@H](CCCCN)C(=O)N[C@@H](Cc2ccc(O)cc2)C(=O)N[C@H](C(=O)N[C@@H](Cc2cccc4ccccc24)C(N)=O)C(C)C)NC(=O)[C@H](Cc2c[nH]c4ccccc24)NC(=O)[C@H](CCCCN)NC(=O)[C@H](Cc2cnc[nH]2)NC(=O)[C@H]([C@@H](C)O)NC(=O)[C@H](CCCNC(=N)N)NC(=O)[C@H](CO)NC3=O)NC(=O)[C@H](CCCCN)NC(=O)[C@H](CC(=O)O)NC(=O)[C@H](CC(N)=O)NC(=O)[C@H](CC(=O)O)NC(=O)[C@@H]2CCCN2C1=O (H-DCLGFMRKCIPDNDKCCRPNLVCSRTHKWCKYV[1Nal]-NH2; disulfide 2-17, 9-23, 16-30)",IC50,[1],> 5000 nM
same,IC50,[2],5 nM
same,IC50,[3],1800 nM
same,IC50,[4],40 nM
"CC[C@H](C)[C@@H]1NC(=O)[C@@H]2CSSC[C@@H]3NC(=O)[C@H](C(C)C)NC(=O)[C@H](CC(C)C)NC(=O)[C@H](CC(N)=O)NC(=O)[C@@H]4CCCN4C(=O)[C@H](Cc4cc5ccccc5[nH]4)NC(=O)[C@H](CSSC[C@H](NC(=O)[C@@H](N)CC(=O)O)C(=O)N[C@@H](CC(C)C)C(=O)NCC(=O)N[C@@H](Cc4ccccc4)C(=O)N[C@@H](CCSC)C(=O)N[C@@H](CCCNC(=N)N)C(=O)N[C@@H](CCCCN)C(=O)N2)NC(=O)[C@H](CSSC[C@@H](C(=O)N[C@@H](CCCCN)C(=O)N[C@@H](Cc2ccc(O)cc2)C(=O)N[C@H](C(=O)N[C@@H](Cc2ccccc2)C(N)=O)C(C)C)NC(=O)[C@H](Cc2c[nH]c4ccccc24)NC(=O)[C@H](CCCCN)NC(=O)[C@H](Cc2cnc[nH]2)NC(=O)[C@H]([C@@H](C)O)NC(=O)[C@H](CCCNC(=N)N)NC(=O)[C@H](CO)NC3=O)NC(=O)[C@H](CCCCN)NC(=O)[C@H](CC(=O)O)NC(=O)[C@H](CC(N)=O)NC(=O)[C@H](CC(=O)O)NC(=O)[C@@H]2CCCN2C1=O (H-DCLGFMRKCIPDNDKCC[Ala(indol-2-yl)]PNLVCSRTHKWCKYVF-NH2; disulfide 2-17, 9-23, 16-30)",IC50,[1],> 5000 nM
same,IC50,[2],18 nM
same,IC50,[3],> 10000 nM
same,IC50,[4],180 nM
"CSCC[C@@H]1NC(=O)[C@H](Cc2ccccc2)NC(=O)CNC(=O)[C@H](CC(C)C)NC(=O)[C@@H](NC(=O)[C@@H](N)CC(=O)O)CSSC[C@@H]2NC(=O)[C@@H]3CSSC[C@@H](C(=O)N[C@@H](CCCCN)C(=O)N[C@@H](Cc4ccc(O)cc4)C(=O)N[C@H](C(=O)N[C@@H](Cc4ccccc4)C(N)=O)C(C)C)NC(=O)[C@H](Cc4c[nH]c5ccccc45)NC(=O)[C@H](CCCCN)NC(=O)[C@H](Cc4cnc[nH]4)NC(=O)[C@H]([C@@H](C)O)NC(=O)[C@H](CCCNC(=N)N)NC(=O)[C@H](CO)NC(=O)[C@H](CSSC[C@H](NC(=O)[C@H](CCCCN)NC(=O)[C@H](CCCNC(=N)N)NC1=O)C(=O)N[C@@H](CC(N)=O)C(=O)N1CCC[C@H]1C(=O)N[C@@H](CC(=O)O)C(=O)N[C@@H](CC(N)=O)C(=O)N[C@@H](CC(=O)O)C(=O)N[C@@H](CCCCN)C(=O)N3)NC(=O)[C@H](C(C)C)NC(=O)[C@H](CC(C)C)NC(=O)[C@H](CC(N)=O)NC(=O)[C@@H]1CCCN1C(=O)[C@H](CCCNC(=N)N)NC2=O (H-DCLGFMRKCNPDNDKCCRPNLVCSRTHKWCKYVF-NH2; disulfide 2-17, 9-23, 16-30)",IC50,[1],> 5000 nM
same,IC50,[2],1.9 nM
same,IC50,[3],> 10000 nM
same,IC50,[4],330 nM
"CC[C@H](C)[C@@H]1NC(=O)[C@@H]2CSSC[C@@H]3NC(=O)[C@H](C(C)C)NC(=O)[C@H](CC(C)C)NC(=O)[C@H](CC(N)=O)NC(=O)[C@@H]4CCCN4C(=O)[C@H](Cc4ccccn4)NC(=O)[C@H](CSSC[C@H](NC(=O)[C@@H](N)CC(=O)O)C(=O)N[C@@H](CC(C)C)C(=O)NCC(=O)N[C@@H](Cc4ccccc4)C(=O)N[C@@H](CCSC)C(=O)N[C@@H](CCCNC(=N)N)C(=O)N[C@@H](CCCCN)C(=O)N2)NC(=O)[C@H](CSSC[C@@H](C(=O)N[C@@H](CCCCN)C(=O)N[C@@H](Cc2ccc(O)cc2)C(=O)N[C@H](C(=O)N[C@@H](Cc2ccccc2)C(N)=O)C(C)C)NC(=O)[C@H](Cc2c[nH]c4ccccc24)NC(=O)[C@H](CCCCN)NC(=O)[C@H](Cc2cnc[nH]2)NC(=O)[C@H]([C@@H](C)O)NC(=O)[C@H](CCCNC(=N)N)NC(=O)[C@H](CO)NC3=O)NC(=O)[C@H](CCCCN)NC(=O)[C@H](CC(=O)O)NC(=O)[C@H](CC(N)=O)NC(=O)[C@H](CC(=O)O)NC(=O)[C@@H]2CCCN2C1=O (H-DCLGFMRKCIPDNDKCC[2Pal]PNLVCSRTHKWCKYVF-NH2; disulfide 2-17, 9-23, 16-30)",IC50,[1],> 5000 nM
same,IC50,[2],4 nM
same,IC50,[3],13100 nM
same,IC50,[4],300 nM
"CC[C@H](C)[C@@H]1NC(=O)[C@@H]2CSSC[C@@H]3NC(=O)[C@H](Cc4c[nH]c5ccccc45)NC(=O)[C@H](CC(C)C)NC(=O)[C@H](CC(N)=O)NC(=O)[C@@H]4CCCN4C(=O)[C@H](CCCNC(=N)N)NC(=O)[C@H](CSSC[C@H](NC(=O)[C@@H](N)CC(=O)O)C(=O)N[C@@H](CC(C)C)C(=O)NCC(=O)N[C@@H](Cc4ccccc4)C(=O)N[C@@H](CCSC)C(=O)N[C@@H](CCCNC(=N)N)C(=O)N[C@@H](CCCCN)C(=O)N2)NC(=O)[C@H](CSSC[C@@H](C(=O)N[C@@H](CCCCN)C(=O)N[C@@H](Cc2ccc(O)cc2)C(=O)N[C@H](C(=O)N[C@@H](Cc2ccccc2)C(N)=O)C(C)C)NC(=O)[C@H](Cc2c[nH]c4ccccc24)NC(=O)[C@H](CCCCN)NC(=O)[C@H](Cc2cnc[nH]2)NC(=O)[C@H]([C@@H](C)O)NC(=O)[C@H](CCCNC(=N)N)NC(=O)[C@H](CO)NC3=O)NC(=O)[C@H](CCCCN)NC(=O)[C@H](CC(=O)O)NC(=O)[C@H](CC(N)=O)NC(=O)[C@H](CC(=O)O)NC(=O)[C@@H]2CCCN2C1=O (H-DCLGFMRKCIPDNDKCCRPNLWCSRTHKWCKYVF-NH2; disulfide 2-17, 9-23, 16-30)",IC50,[1],> 5000 nM
same,IC50,[2],42 nM
same,IC50,[3],3200 nM
same,IC50,[4],60 nM
"CC[C@H](C)[C@@H]1NC(=O)[C@@H]2CSSC[C@@H]3NC(=O)[C@H](C(C)C)NC(=O)[C@H](CC(C)C)NC(=O)[C@H](CC(N)=O)NC(=O)[C@@H]4CCCN4C(=O)[C@H](CCCCN)NC(=O)[C@H](CSSC[C@H](NC(=O)[C@@H](N)CC(=O)O)C(=O)N[C@@H](CC(C)C)C(=O)NCC(=O)N[C@@H](Cc4ccccc4)C(=O)N[C@@H](CCSC)C(=O)N[C@@H](CCCNC(=N)N)C(=O)N[C@@H](CCCCN)C(=O)N2)NC(=O)[C@H](CSSC[C@@H](C(=O)N[C@@H](CCCCN)C(=O)N[C@@H](Cc2ccc(O)cc2)C(=O)N[C@H](C(=O)N[C@@H](Cc2ccccc2)C(N)=O)C(C)C)NC(=O)[C@H](Cc2c[nH]c4ccccc24)NC(=O)[C@H](CCCCN)NC(=O)[C@H](Cc2cnc[nH]2)NC(=O)[C@H]([C@@H](C)O)NC(=O)[C@H](CCCNC(=N)N)NC(=O)[C@H](CO)NC3=O)NC(=O)[C@H](CCCCN)NC(=O)[C@H](CC(=O)O)NC(=O)[C@H](CC(N)=O)NC(=O)[C@H](CC(=O)O)NC(=O)[C@@H]2CCCN2C1=O (H-DCLGFMRKCIPDNDKCCKPNLVCSRTHKWCKYVF-NH2; disulfide 2-17, 9-23, 16-30)",IC50,[1],> 5000 nM
same,IC50,[2],1.6 nM
same,IC50,[3],15900 nM
same,IC50,[4],360 nM
CC[C@H](C)[C@@H]1NC(=O)[C@@H]2CSSC[C@@H]3NC(=O)[C@H](C(C)C)NC(=O)[C@H](CC(C)C)NC(=O)[C@H](CC(N)=O)NC(=O)[C@@H]4CCCN4C(=O)[C@H](CCCNC(N)=O)NC(=O)[C@H](CSSC[C@H](NC(=O)[C@@H](N)CC(=O)O)C(=O)N[C@@H](CC(C)C)C(=O)NCC(=O)N[C@@H](Cc4ccccc4)C(=O)N[C@@H](CCSC)C(=O)N[C@@H](CCCNC(=N)N)C(=O)N[C@@H](CCCCN)C(=O)N2)NC(=O)[C@H](CSSC[C@@H](C(=O)N[C@@H](CCCCN)C(=O)N[C@@H](Cc2ccc(O)cc2)C(=O)N[C@H](C(=O)N[C@@H](Cc2ccccc2)C(N)=O)C(C)C)NC(=O)[C@H](Cc2c[nH]c4ccccc24)NC(=O)[C@H](CCCCN)NC(=O)[C@H](Cc2cnc[nH]2)NC(=O)[C@H]([C@@H](C)O)NC(=O)[C@H](CCCNC(=N)N)NC(=O)[C@H](CO)NC3=O)NC(=O)[C@H](CCCCN)NC(=O)[C@H](CC(=O)O)NC(=O)[C@H](CC(N)=O)NC(=O)[C@H](CC(=O)O)NC(=O)[C@@H]2CCCN2C1=O,IC50,[1],> 5000 nM
same,IC50,[2],1.9 nM
same,IC50,[3],> 10000 nM
same,IC50,[4],180 nM
